Experimental data: ChEMBL document CHEMBL4689842, “EUbOPEN Chemogenomics Library wave 1” (2021)
Where “and” joins values, the source holds several entries; their conditions need not be identical. Equal values may be shown once.

System: Fibroblast
Experiment: Multiplex assay against human fibroblast
Type: toxicity, cell-based
Method in brief: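 Compound was added to live cells that had been stained at seeding with Hoechst33342, BioTracker Green Microtubule Cytoskeleton Dye, MitoTracker Red and Annexin V Alexa Fluor 680, and imaging followed on a CQ1 microscope at 37°C and 5% CO2. CellPathfinder machine-learning gating divided cells into Hoechst high-intensity objects or normal cells, normal cells into healthy, pyknosed or fragmented nuclei, and pyknosed cells into mitotic or apoptotic. Tubulin, mitochondrial-mass and membrane-permeability phenotypes are per cents of healthy-nucleus cells.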

[1] = 12 h, 10 µM, compound concentration 10 uM, replicate 1
[2] = 12 h, 10 µM, compound concentration 10 uM, replicate 2
[3] = 24 h, 10 µM, compound concentration 10 uM, replicate 1
[4] = 24 h, 10 µM, compound concentration 10 uM, replicate 2
[5] = 12 h, 1 µM, compound concentration 1 uM, replicate 1
[6] = 12 h, 1 µM, compound concentration 1 uM, replicate 2
[7] = 24 h, 1 µM, compound concentration 1 uM, replicate 1
[8] = 24 h, 1 µM, compound concentration 1 uM, replicate 2
[9] = 48 h, 10 µM, compound concentration 10 uM, replicate 1
[10] = 48 h, 10 µM, compound concentration 10 uM, replicate 2

CN1C(=O)c2sccc2N(C)c2nc(Nc3ccc(S(N)(=O)=O)cc3)ncc21
Population Apoptotic (%) [1]: 73% and 80% | Population Fragmented Nuclei (%) [1]: 30% and 28% | Population Healthy Nuclei (%) [1]: 50% and 56% | Population Hoechst High Intensity Objects (%) [1]: 9% and 15% | Population Membrane Permeable-Phenotype (%) [1]: 7% and 4% | Population Mitochondria Different-Phenotype (%) [1]: 7% | Population Mitotic Cells (%) [1]: 26% and 20% | Population Normal (%) [1]: 90% and 84% | Population Pyknosed Nuclei (%) [1]: 18% and 14% | Population Tubulin-Different-Phenotype (%) [1]: 3% and 7% | Total Cell Count [1]: 224 and 198 | Population Fragmented Nuclei (%) [2]: 52% | Population Healthy Nuclei (%) [2]: 36% and 33% | Population Hoechst High Intensity Objects (%) [2]: 32% and 34% | Population Membrane Permeable-Phenotype (%) [2]: 13% and 8% | Population Mitochondria Different-Phenotype (%) [2]: 13% and 0% | Population Mitotic Cells (%) [2]: 42% and 100% | Population Normal (%) [2]: 67% and 65% | Population Pyknosed Nuclei (%) [2]: 11% and 13% | Population Tubulin-Different-Phenotype (%) [2]: 4% and 0% | Total Cell Count [2]: 91 and 55 | Population Apoptotic (%) [3]: 55% and 72% | Population Fragmented Nuclei (%) [3]: 23% and 27% | Population Healthy Nuclei (%) [3]: 60% and 52% | Population Hoechst High Intensity Objects (%) [3]: 14% and 16% | Population Membrane Permeable-Phenotype (%) [3]: 8% | Population Mitochondria Different-Phenotype (%) [3]: 2% | Population Mitotic Cells (%) [3]: 44% and 27% | Population Normal (%) [3]: 85% and 83% | Population Pyknosed Nuclei (%) [3]: 15% and 20% | Population Tubulin-Different-Phenotype (%) [3]: 5% and 3% | Total Cell Count [3]: 219 and 217 | Population Apoptotic (%) [4]: 45% and 50% | Population Fragmented Nuclei (%) [4]: 59% and 52% | Population Healthy Nuclei (%) [4]: 23% and 36% | Population Hoechst High Intensity Objects (%) [4]: 33% and 37% | Population Membrane Permeable-Phenotype (%) [4]: 0% | Population Mitochondria Different-Phenotype (%) [4]: 6% and 0% | Population Mitotic Cells (%) [4]: 54% and 50% | Population Normal (%) [4]: 66% and 62% | Population Pyknosed Nuclei (%) [4]: 17% and 11% | Population Tubulin-Different-Phenotype (%) [4]: 6% and 15% | Total Cell Count [4]: 96 and 58

COc1cc2nccc(Oc3ccc(NC(=O)Nc4cc(C)on4)c(Cl)c3)c2cc1OC.O
Population Apoptotic (%) [5]: 66% and 58% | Population Fragmented Nuclei (%) [5]: 38% and 29% | Population Healthy Nuclei (%) [5]: 45% and 54% | Population Hoechst High Intensity Objects (%) [5]: 11% and 12% | Population Membrane Permeable-Phenotype (%) [5]: 10% and 8% | Population Mitochondria Different-Phenotype (%) [5]: 10% | Population Mitotic Cells (%) [5]: 33% and 41% | Population Normal (%) [5]: 88% and 87% | Population Pyknosed Nuclei (%) [5]: 16% | Population Tubulin-Different-Phenotype (%) [5]: 13% | Total Cell Count [5]: 229 and 203 | Population Apoptotic (%) [6]: 40% and 50% | Population Fragmented Nuclei (%) [6]: 63% and 48% | Population Healthy Nuclei (%) [6]: 28% and 18% | Population Hoechst High Intensity Objects (%) [6]: 33% and 40% | Population Membrane Permeable-Phenotype (%) [6]: 27% and 28% | Population Mitotic Cells (%) [6]: 60% and 50% | Population Normal (%) [6]: 66% and 59% | Population Tubulin-Different-Phenotype (%) [6]: 38% and 57% | Total Cell Count [6]: 95 and 62 | Population Apoptotic (%) [1]: 47% | Population Fragmented Nuclei (%) [1]: 30% | Population Healthy Nuclei (%) [1]: 31% | Population Hoechst High Intensity Objects (%) [1]: 13% | Population Membrane Permeable-Phenotype (%) [1]: 17% | Population Mitochondria Different-Phenotype (%) [1]: 31% | Population Mitotic Cells (%) [1]: 52% | Population Normal (%) [1]: 86% | Population Pyknosed Nuclei (%) [1]: 37% | Population Tubulin-Different-Phenotype (%) [1]: 77% | Total Cell Count [1]: 163 | Population Apoptotic (%) [2]: 71% | Population Fragmented Nuclei (%) [2]: 11% | Population Healthy Nuclei (%) [2]: 75% | Population Hoechst High Intensity Objects (%) [2]: 3% | Population Membrane Permeable-Phenotype (%) [2]: 36% | Population Mitochondria Different-Phenotype (%) [2]: 97% | Population Mitotic Cells (%) [2]: 28% | Population Normal (%) [2]: 96% | Population Pyknosed Nuclei (%) [2]: 12% | Population Tubulin-Different-Phenotype (%) [2]: 97% | Total Cell Count [2]: 58 | Population Apoptotic (%) [7]: 76% and 68% | Population Fragmented Nuclei (%) [7]: 41% and 26% | Population Healthy Nuclei (%) [7]: 39% and 59% | Population Hoechst High Intensity Objects (%) [7]: 15% and 11% | Population Membrane Permeable-Phenotype (%) [7]: 3% and 0% | Population Mitochondria Different-Phenotype (%) [7]: 42% | Population Mitotic Cells (%) [7]: 23% and 32% | Population Normal (%) [7]: 84% and 88% | Population Pyknosed Nuclei (%) [7]: 19% and 14% | Total Cell Count [7]: 231 and 198 | Population Apoptotic (%) [8]: 25% | Population Fragmented Nuclei (%) [8]: 58% and 53% | Population Healthy Nuclei (%) [8]: 34% and 19% | Population Hoechst High Intensity Objects (%) [8]: 35% and 29% | Population Membrane Permeable-Phenotype (%) [8]: 10% and 22% | Population Mitotic Cells (%) [8]: 75% | Population Normal (%) [8]: 64% and 70% | Total Cell Count [8]: 85 and 67 | Population Apoptotic (%) [3]: 57% | Population Fragmented Nuclei (%) [3]: 29% | Population Healthy Nuclei (%) [3]: 40% | Population Hoechst High Intensity Objects (%) [3]: 19% | Population Membrane Permeable-Phenotype (%) [3]: 11% | Population Mitochondria Different-Phenotype (%) [3]: 53% | Population Mitotic Cells (%) [3]: 42% | Population Normal (%) [3]: 80% | Population Pyknosed Nuclei (%) [3]: 29% | Population Tubulin-Different-Phenotype (%) [3]: 86% | Total Cell Count [3]: 158 | Population Apoptotic (%) [4]: 92% | Population Fragmented Nuclei (%) [4]: 16% | Population Healthy Nuclei (%) [4]: 60% | Population Hoechst High Intensity Objects (%) [4]: 3% | Population Membrane Permeable-Phenotype (%) [4]: 67% | Population Mitochondria Different-Phenotype (%) [4]: 100% | Population Mitotic Cells (%) [4]: 7% | Population Normal (%) [4]: 96% | Population Pyknosed Nuclei (%) [4]: 23% | Population Tubulin-Different-Phenotype (%) [4]: 97% | Total Cell Count [4]: 58 | Population Apoptotic (%) [9]: 76% | Population Fragmented Nuclei (%) [9]: 33% | Population Healthy Nuclei (%) [9]: 47% | Population Hoechst High Intensity Objects (%) [9]: 22% | Population Membrane Permeable-Phenotype (%) [9]: 10% | Population Mitochondria Different-Phenotype (%) [9]: 60% | Population Mitotic Cells (%) [9]: 23% | Population Normal (%) [9]: 77% | Population Pyknosed Nuclei (%) [9]: 18% | Population Tubulin-Different-Phenotype (%) [9]: 83% | Total Cell Count [9]: 148 | Population Apoptotic (%) [10]: 62% | Population Fragmented Nuclei (%) [10]: 36% | Population Healthy Nuclei (%) [10]: 54% | Population Hoechst High Intensity Objects (%) [10]: 10% | Population Membrane Permeable-Phenotype (%) [10]: 0% | Population Mitochondria Different-Phenotype (%) [10]: 75% | Population Mitotic Cells (%) [10]: 37% | Population Normal (%) [10]: 89% | Population Pyknosed Nuclei (%) [10]: 9% | Population Tubulin-Different-Phenotype (%) [10]: 95% | Total Cell Count [10]: 98
